Assay results taken from ChEMBL document CHEMBL3286180, “Efficacious inhaled PDE4 inhibitors with low emetic potential and long duration of action for the treatment of COPD” (J Med Chem, 2014).
Values after ≈ are worked out from the molar mass of the structure shown. Active and inactive are the calls of the source. The calls are words filed in the database; no cut-off is given here.

Key:
Rattus norvegicus [1] = assay: Antiinflammatory activity in Sprague-Dawley rat assessed as inhibition of LPS-induced bronchoalveolar lavage neutrophils at 0.03 mg/ml, inhalation administered as nebulized suspension; format: functional, organism-based
Procedure, shortened: (§1)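 Rats were given the compound as an aqueous nebulized aerosol by nose-only inhalation 30 min before LPS challenge. Dose is expressed as mg/mL nebulizer concentration. Lung neutrophilia was the readout, and terminal lung concentration (nM) was measured. Groups held 8−10 animals per treatment.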

Rattus norvegicus [2] = assay: Antiinflammatory activity in Sprague-Dawley rat assessed as inhibition of LPS-induced bronchoalveolar lavage neutrophils at 0.01 mg/ml, inhalation administered as nebulized suspension; format: functional; procedure, shortened: as §1
PBMC = assay: Antiinflammatory activity in human PBMC assessed as inhibition of LPS-induced TNFalpha production after 20 hrs by fluorescence linked immunosorbant assay; format: functional, cell-based
[3] = Fraction unbound in human plasma; format: ADME, cell-free
[4] = Aqueous solubility of the compound at pH 7.4; format: physicochemical; conditions: aqueous medium
[5] = Lipophilicity, log D of the compound; format: physicochemical; conditions: octanol/water
[6] = Clearance in rat at 1 mg/kg, iv; format: ADME, organism-based; parameters: dose 1 mg/kg, route intravenous; conditions: in vivo
Procedure, shortened: (§2)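 Rat pharmacokinetics were run at 1 mg/kg, given iv or by intratracheal instillation, with 2−3 animals per study.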

[7] = Volume of distribution at steady state in rat at 1 mg/kg, iv; format: ADME, organism-based; parameters: dose 1 mg/kg, route intravenous; conditions: in vivo, read-out: Vdss
[8] = Half life in rat at 1 mg/kg, iv; format: ADME, organism-based; parameters: dose 1 mg/kg, route intravenous; conditions: in vivo; procedure, shortened: as §2
Cytochrome P450 3A4 = Cytochrome P450 3A4 (Homo sapiens, UniProt P08684); assay: Inhibition of CYP3A4 (unknown origin); format: ADME
Cytochrome P450 3A4, sequence (P08684 whole entry): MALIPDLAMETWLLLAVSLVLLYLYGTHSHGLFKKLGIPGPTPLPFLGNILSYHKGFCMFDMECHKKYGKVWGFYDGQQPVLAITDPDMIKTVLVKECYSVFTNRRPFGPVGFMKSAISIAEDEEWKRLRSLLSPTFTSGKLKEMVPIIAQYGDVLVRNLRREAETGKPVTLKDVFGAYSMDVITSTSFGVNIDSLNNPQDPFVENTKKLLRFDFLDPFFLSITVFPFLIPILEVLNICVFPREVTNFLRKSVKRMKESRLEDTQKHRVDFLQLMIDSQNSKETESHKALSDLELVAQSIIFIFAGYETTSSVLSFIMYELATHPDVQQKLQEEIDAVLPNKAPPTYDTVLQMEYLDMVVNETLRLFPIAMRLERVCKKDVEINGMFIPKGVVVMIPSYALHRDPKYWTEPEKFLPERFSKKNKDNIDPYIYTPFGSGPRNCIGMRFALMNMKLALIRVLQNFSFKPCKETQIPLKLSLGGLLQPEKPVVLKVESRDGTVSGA

Cytochrome P450 2C9 = Cytochrome P450 2C9 (Homo sapiens, UniProt P11712); assay: Inhibition of CYP2C9 (unknown origin); format: ADME
Cytochrome P450 2C9, sequence (P11712 whole entry): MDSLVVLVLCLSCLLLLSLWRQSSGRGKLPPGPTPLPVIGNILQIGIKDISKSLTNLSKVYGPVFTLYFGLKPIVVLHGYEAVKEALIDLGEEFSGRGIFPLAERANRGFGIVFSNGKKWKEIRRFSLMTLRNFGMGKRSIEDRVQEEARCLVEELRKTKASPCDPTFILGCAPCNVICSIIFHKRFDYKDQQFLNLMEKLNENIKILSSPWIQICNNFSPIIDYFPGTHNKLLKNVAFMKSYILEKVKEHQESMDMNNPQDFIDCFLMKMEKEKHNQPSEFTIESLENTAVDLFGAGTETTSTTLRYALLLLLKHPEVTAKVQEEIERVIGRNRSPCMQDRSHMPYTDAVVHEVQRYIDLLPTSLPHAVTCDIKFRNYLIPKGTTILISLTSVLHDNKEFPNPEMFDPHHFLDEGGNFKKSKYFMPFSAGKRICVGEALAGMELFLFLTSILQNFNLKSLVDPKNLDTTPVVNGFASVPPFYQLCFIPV

Cytochrome P450 2D6 = Cytochrome P450 2D6 (Homo sapiens, UniProt P10635); assay: Inhibition of CYP2D6 (unknown origin); format: ADME
Cytochrome P450 2D6, sequence (P10635 whole entry): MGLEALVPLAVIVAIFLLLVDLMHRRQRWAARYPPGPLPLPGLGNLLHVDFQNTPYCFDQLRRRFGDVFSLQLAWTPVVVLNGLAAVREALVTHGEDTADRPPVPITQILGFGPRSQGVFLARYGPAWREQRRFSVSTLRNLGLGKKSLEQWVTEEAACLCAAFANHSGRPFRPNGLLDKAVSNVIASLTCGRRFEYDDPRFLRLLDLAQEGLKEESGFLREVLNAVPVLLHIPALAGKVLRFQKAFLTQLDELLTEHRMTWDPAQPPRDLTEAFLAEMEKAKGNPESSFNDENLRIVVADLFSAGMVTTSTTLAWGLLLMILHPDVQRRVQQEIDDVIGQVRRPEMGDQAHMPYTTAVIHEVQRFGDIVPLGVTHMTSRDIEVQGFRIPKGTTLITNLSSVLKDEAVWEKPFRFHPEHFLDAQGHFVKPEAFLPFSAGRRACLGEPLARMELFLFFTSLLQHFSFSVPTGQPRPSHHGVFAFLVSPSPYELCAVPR

Cytochrome P450 1A2 = molecular target: T1, Cytochrome P450 1A2 (Homo sapiens, UniProt P05177); assay: Inhibition of CYP1A2 (unknown origin); format: ADME
T1 sequence (P05177 whole entry): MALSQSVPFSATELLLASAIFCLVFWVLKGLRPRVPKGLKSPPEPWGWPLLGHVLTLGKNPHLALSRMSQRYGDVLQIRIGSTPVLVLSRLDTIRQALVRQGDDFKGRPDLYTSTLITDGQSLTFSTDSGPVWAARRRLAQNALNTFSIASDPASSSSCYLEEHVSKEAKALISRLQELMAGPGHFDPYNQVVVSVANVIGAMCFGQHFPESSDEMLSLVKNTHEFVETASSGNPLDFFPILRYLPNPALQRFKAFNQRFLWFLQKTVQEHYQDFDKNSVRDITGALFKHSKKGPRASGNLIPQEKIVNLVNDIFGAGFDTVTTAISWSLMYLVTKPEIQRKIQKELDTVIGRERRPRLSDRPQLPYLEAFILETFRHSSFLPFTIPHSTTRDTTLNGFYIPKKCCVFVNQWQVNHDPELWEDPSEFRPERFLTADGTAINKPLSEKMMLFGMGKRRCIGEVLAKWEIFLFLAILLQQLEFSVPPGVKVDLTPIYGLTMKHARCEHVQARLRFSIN

Cytochrome P450 2C19 = Cytochrome P450 2C19 (Homo sapiens, UniProt P33261); assay: Inhibition of CYP2C19 (unknown origin); format: ADME
Cytochrome P450 2C19, sequence (P33261 whole entry): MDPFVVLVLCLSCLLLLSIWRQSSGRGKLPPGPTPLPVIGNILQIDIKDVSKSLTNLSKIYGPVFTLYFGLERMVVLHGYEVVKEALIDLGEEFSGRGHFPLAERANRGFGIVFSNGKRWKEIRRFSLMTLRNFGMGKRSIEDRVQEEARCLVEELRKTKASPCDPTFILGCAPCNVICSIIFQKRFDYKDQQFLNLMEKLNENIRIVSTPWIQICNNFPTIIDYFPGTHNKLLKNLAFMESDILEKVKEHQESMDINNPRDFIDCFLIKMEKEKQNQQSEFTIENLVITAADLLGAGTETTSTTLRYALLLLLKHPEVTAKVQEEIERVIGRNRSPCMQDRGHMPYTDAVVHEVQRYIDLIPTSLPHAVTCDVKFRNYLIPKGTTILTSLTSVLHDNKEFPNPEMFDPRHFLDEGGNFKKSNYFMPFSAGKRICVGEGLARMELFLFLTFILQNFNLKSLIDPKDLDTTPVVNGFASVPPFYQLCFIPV

Rattus norvegicus [9] = assay: Apparent volume of distribution in rat at 1 mg/kg, iv; format: ADME, organism-based; parameters: dose 1 mg/kg, route intravenous; conditions: in vivo; procedure, shortened: as §2
[10] = molecular target: 3',5'-cyclic-AMP phosphodiesterase 4B (Homo sapiens, UniProt Q07343); assay: Inhibition of human recombinant PDE4B using [3H]cAMP by packard topcount scintillation counting analysis
3',5'-cyclic-AMP phosphodiesterase 4B, sequence (Q07343 whole entry): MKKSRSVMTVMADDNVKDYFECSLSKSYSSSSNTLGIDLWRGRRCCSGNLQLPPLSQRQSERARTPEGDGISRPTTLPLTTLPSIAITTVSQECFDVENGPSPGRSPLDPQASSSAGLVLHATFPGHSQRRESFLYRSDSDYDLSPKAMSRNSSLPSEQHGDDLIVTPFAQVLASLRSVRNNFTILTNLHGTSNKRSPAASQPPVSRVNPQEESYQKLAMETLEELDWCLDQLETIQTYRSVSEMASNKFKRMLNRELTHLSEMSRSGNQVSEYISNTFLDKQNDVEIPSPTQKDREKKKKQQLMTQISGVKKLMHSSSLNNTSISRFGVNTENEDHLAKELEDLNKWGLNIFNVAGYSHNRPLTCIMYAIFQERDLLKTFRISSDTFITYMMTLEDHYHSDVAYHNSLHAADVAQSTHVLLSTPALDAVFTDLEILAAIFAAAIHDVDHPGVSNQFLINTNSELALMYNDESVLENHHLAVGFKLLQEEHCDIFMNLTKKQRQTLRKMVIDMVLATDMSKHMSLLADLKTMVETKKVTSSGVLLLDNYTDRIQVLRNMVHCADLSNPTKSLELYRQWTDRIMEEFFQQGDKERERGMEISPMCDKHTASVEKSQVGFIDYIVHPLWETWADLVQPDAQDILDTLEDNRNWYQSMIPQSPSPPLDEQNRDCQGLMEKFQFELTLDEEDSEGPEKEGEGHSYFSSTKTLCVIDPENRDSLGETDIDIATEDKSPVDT

Rattus norvegicus [11] = assay: Antiinflammatory activity in Sprague-Dawley rat assessed as inhibition of LPS-induced bronchoalveolar lavage neutrophils measured as LPS duration at 0.1 mg/ml, inhalation administered as nebulized suspension; format: functional, organism-based
Procedure, shortened: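 Duration protocol: rats received a nose-only inhalation of nebulized aqueous compound solution 12 h before LPS challenge. Dose is expressed as mg/mL nebulizer concentration. Readout was LPS-induced pulmonary neutrophilia, with terminal lung concentration (nM) measured. Groups held 8−10 animals per treatment.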

Rattus norvegicus [12] = assay: Antiinflammatory activity in Sprague-Dawley rat assessed as inhibition of LPS-induced bronchoalveolar lavage neutrophils at 1 mg/ml, inhalation administered as nebulized suspension; format: functional, organism-based; procedure, shortened: as §1

Cc1csc(C(=O)N[C@H]2CC[C@@H](NC(=O)c3cc(F)cnc3Oc3cccc(-c4ccc(CN5C[C@@H](C)N[C@@H](C)C5)cc4CN4CCOCC4)c3)CC2)n1
inhibition (Rattus norvegicus [1]): Active
inhibition (Rattus norvegicus [2]): Active

Cc1cccc2nc(C(=O)N[C@H]3CC[C@@H](NC(=O)c4cc(F)cnc4Oc4cccc(-c5ccc(CN6C[C@@H](C)N[C@@H](C)C6)cc5)c4)CC3)cn12
IC50 (PBMC): 0.126 nM
fraction unbound [3]: 0.012
solubility [4]: 460 µM (≈ 317 µg/mL)
logD [5]: 2.7
clearance [6]: 61 mL/min/kg
Vd [7]: 14 L/kg
half-life [8]: 5.3 h
IC50 (Cytochrome P450 3A4): > 1000 nM
IC50 (Cytochrome P450 2C9): > 1000 nM
IC50 (Cytochrome P450 2D6): > 1000 nM
IC50 (Cytochrome P450 1A2): > 1000 nM
IC50 (Cytochrome P450 2C19): > 1000 nM
Vz/F (Rattus norvegicus [9]): 28 L/kg

Cc1cc(C)n2ncc(C(=O)N[C@H]3CC[C@@H](NC(=O)c4cc(F)cnc4Oc4cccc(-c5ccc(O)cc5CN5CCOCC5)c4)CC3)c2n1
IC50 [10]: 0.0501 nM

Cc1csc(C(=O)N[C@H]2CC[C@@H](NC(=O)c3cc(F)cnc3Oc3cccc(-c4ccc(CN5C[C@@H](C)N[C@@H](C)C5)cc4)c3)CC2)n1
IC50 [10]: 0.0316 nM

Cc1cc(C(=O)N[C@H]2CC[C@@H](NC(=O)c3cc(F)cnc3Oc3cccc(-c4ccc(CCN5CCC(N6CCCC6)CC5)cc4)c3)CC2)nn1C
IC50 [10]: 0.0398 nM
IC50 (PBMC): 0.0316 nM
fraction unbound [3]: 0.042
solubility [4]: 120 µM (≈ 84.9 µg/mL)
logD [5]: 2.4
clearance [6]: 74 mL/min/kg
Vd [7]: 44 L/kg
half-life [8]: 9 h
IC50 (Cytochrome P450 3A4): > 1000 nM
IC50 (Cytochrome P450 2C9): > 1000 nM
IC50 (Cytochrome P450 2D6): > 1000 nM
IC50 (Cytochrome P450 1A2): > 1000 nM
IC50 (Cytochrome P450 2C19): > 1000 nM
Vz/F (Rattus norvegicus [9]): 59 L/kg
inhibition (Rattus norvegicus [11]): Active

O=C(N[C@H]1CC[C@@H](NC(=O)c2cc(F)cnc2Oc2cccc(-c3ccc(O)cc3CN3CCOCC3)c2)CC1)c1cncc(O)c1
IC50 [10]: 2.51 nM

Cc1cccc2nc(C(=O)N[C@H]3CC[C@@H](NC(=O)c4cc(F)cnc4Oc4cccc(-c5ccc(CN6CCC(N7CCCC7)CC6)cc5)c4)CC3)cn12
IC50 [10]: 0.0398 nM
IC50 (PBMC): 0.251 nM
fraction unbound [3]: 0.02
solubility [4]: > 1400 µM
logD [5]: 3.2
clearance [6]: 79 mL/min/kg
Vd [7]: 60 L/kg
half-life [8]: 12 h
IC50 (Cytochrome P450 3A4): > 1000 nM
IC50 (Cytochrome P450 2C9): > 1000 nM
IC50 (Cytochrome P450 2D6): > 1000 nM
IC50 (Cytochrome P450 1A2): > 1000 nM
IC50 (Cytochrome P450 2C19): > 1000 nM
inhibition (Rattus norvegicus [12]): Active
Vz/F (Rattus norvegicus [9]): 80 L/kg

Cc1cc(C(=O)N[C@H]2CC[C@@H](NC(=O)c3cc(F)cnc3Oc3cccc(-c4cccc(CN5C[C@@H](C)N[C@@H](C)C5)c4O)c3)CC2)nn1C
IC50 (PBMC): 3.16 nM
fraction unbound [3]: 0.091
solubility [4]: 470 µM (≈ 315 µg/mL)
logD [5]: 2.8

CN(C)Cc1cc(O)ccc1-c1cccc(Oc2ncc(F)cc2C(=O)N[C@H]2CC[C@@H](NC(=O)c3cccc4oc(=O)[nH]c34)CC2)c1
IC50 [10]: 20 nM

C[C@@H]1CN(Cc2ccc(-c3cccc(Oc4ncc(F)cc4C(=O)N[C@H]4CC[C@@H](NC(=O)c5ncccc5O)CC4)c3)cc2)C[C@H](C)N1
IC50 [10]: 0.126 nM

Cc1cc(C(=O)N[C@H]2CC[C@@H](NC(=O)c3cc(F)cnc3Oc3cccc(-c4ccc(O)c(CN5C[C@@H](C)N[C@@H](C)C5)c4)c3)CC2)nn1C
IC50 (PBMC): 0.0316 nM
fraction unbound [3]: 0.16
solubility [4]: 970 µM (≈ 650 µg/mL)
logD [5]: 2.3
